What was measured:
RPMI-8226 = assay: Growth inhibition of human RPMI8226 cells assessed as cell growth at 10 uM after 48 hrs by sulforhodamine B assay; assay type: functional; conditions: RPMI-8226, 48 h, read-out: Activity
Outline: (§1)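 NCI 60-cell-line panel screen (nine cancer types). Compounds added at single concentration 10^-5 M, cultures incubated 48 h; growth inhibition percentages reported.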

MDA-MB-468 = assay: Growth inhibition of human MDA-MB-468 cells assessed as cell growth at 10 uM after 48 hrs by sulforhodamine B assay; assay type: functional; conditions: MDA-MB-468, 48 h, read-out: Activity; outline: as §1
SNB-19 = assay: Growth inhibition of human SNB19 cells assessed as cell growth at 10 uM after 48 hrs by sulforhodamine B assay; assay type: functional; conditions: SNB-19, 48 h, read-out: Activity
Outline: (§2)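 NCI 60-cell-line panel from nine tumour types (leukaemia, lung, colon, CNS, melanoma, ovarian, renal, prostate, breast). Each compound was added at one single concentration, and cultures were incubated for 48 h. Results are reported as percent growth inhibition.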

SK-MEL-28 = assay: Growth inhibition of human SK-MEL-28 cells assessed as cell growth at 10 uM after 48 hrs by sulforhodamine B assay; assay type: functional; conditions: SK-MEL-28, 48 h, read-out: Activity; outline: as §1
LOX IMVI = assay: Growth inhibition of human LOXIMVI cells assessed as cell growth at 10 uM after 48 hrs by sulforhodamine B assay; assay type: functional; conditions: read-out: Activity; outline: as §1
NCI-H226 = assay: Growth inhibition of human NCI-H226 cells assessed as cell growth at 10 uM after 48 hrs by sulforhodamine B assay; assay type: functional; conditions: NCI-H226, 48 h, read-out: Activity; outline: as §1
MOLT-4 = assay: Growth inhibition of human MOLT4 cells assessed as cell growth at 10 uM after 48 hrs by sulforhodamine B assay; assay type: functional; conditions: MOLT-4, 48 h, read-out: Activity; outline: as §1
EKVX = assay: Growth inhibition of human EKVX cells assessed as cell growth at 10 uM after 48 hrs by sulforhodamine B assay; assay type: functional; conditions: read-out: Activity; outline: as §1
OVCAR-3 = assay: Growth inhibition of human OVCAR3 cells assessed as cell growth at 10 uM after 48 hrs by sulforhodamine B assay; assay type: functional; conditions: OVCAR-3, 48 h, read-out: Activity; outline: as §1
SK-MEL-5 = assay: Growth inhibition of human SK-MEL-5 cells assessed as cell growth at 10 uM after 48 hrs by sulforhodamine B assay; assay type: functional; conditions: SK-MEL-5, 48 h, read-out: Activity; outline: as §1
U-251 = assay: Growth inhibition of human U251 cells assessed as cell growth at 10 uM after 48 hrs by sulforhodamine B assay; assay type: functional; conditions: U-251, 48 h, read-out: Activity; outline: as §2
Malme-3M = assay: Growth inhibition of human MALME-3M cells assessed as cell growth at 10 uM after 48 hrs by sulforhodamine B assay; assay type: functional; conditions: read-out: Activity; outline: as §1
HCT-15 = assay: Growth inhibition of human HCT15 cells assessed as cell growth at 10 uM after 48 hrs by sulforhodamine B assay; assay type: functional; conditions: HCT-15, 48 h, read-out: Activity; outline: as §1
SF-268 = assay: Growth inhibition of human SF268 cells assessed as cell growth at 10 uM after 48 hrs by sulforhodamine B assay; assay type: functional; conditions: SF-268, 48 h, read-out: Activity; outline: as §1
KM12 = assay: Growth inhibition of human KM12 cells assessed as cell growth at 10 uM after 48 hrs by sulforhodamine B assay; assay type: functional; conditions: KM12, 48 h, read-out: Activity; outline: as §1
UACC-257 = assay: Growth inhibition of human UACC257 cells assessed as cell growth at 10 uM after 48 hrs by sulforhodamine B assay; assay type: functional; conditions: UACC-257, 48 h, read-out: Activity; outline: as §2
UACC-62 = assay: Growth inhibition of human UACC62 cells assessed as cell growth at 10 uM after 48 hrs by sulforhodamine B assay; assay type: functional; conditions: UACC-62, 48 h, read-out: Activity; outline: as §2
RXF 393 = assay: Growth inhibition of human RXF393 cells assessed as cell growth at 10 uM after 48 hrs by sulforhodamine B assay; assay type: functional; conditions: RXF 393, 48 h, read-out: Activity; outline: as §1
ACHN = assay: Growth inhibition of human ACHN cells assessed as cell growth at 10 uM after 48 hrs by sulforhodamine B assay; assay type: functional; conditions: read-out: Activity; outline: as §1
NCI-H322M = assay: Growth inhibition of human NCI-H322M cells assessed as cell growth at 10 uM after 48 hrs by sulforhodamine B assay; assay type: functional; conditions: read-out: Activity; outline: as §1
HCC 2998 = assay: Growth inhibition of human HCC2998 cells assessed as cell growth at 10 uM after 48 hrs by sulforhodamine B assay; assay type: functional; conditions: HCC 2998, 48 h, read-out: Activity; outline: as §1
DU-145 = assay: Growth inhibition of human DU145 cells assessed as cell growth at 10 uM after 48 hrs by sulforhodamine B assay; assay type: functional; conditions: DU-145, 48 h, read-out: Activity; outline: as §1
K562 = assay: Growth inhibition of human K562 cells assessed as cell growth at 10 uM after 48 hrs by sulforhodamine B assay; assay type: functional; conditions: K562, 48 h, read-out: Activity; outline: as §1
HT-29 = assay: Growth inhibition of human HT-29 cells assessed as cell growth at 10 uM after 48 hrs by sulforhodamine B assay; assay type: functional; conditions: HT-29, 48 h, read-out: Activity; outline: as §1
SN12C = assay: Growth inhibition of human SN12C cells assessed as cell growth at 10 uM after 48 hrs by sulforhodamine B assay; assay type: functional; conditions: read-out: Activity; outline: as §2
CAKI-1 = assay: Growth inhibition of human CAKI-1 cells assessed as cell growth at 10 uM after 48 hrs by sulforhodamine B assay; assay type: functional; conditions: CAKI-1, 48 h, read-out: Activity; outline: as §1
CCRF-CEM = assay: Growth inhibition of human CCRF-CEM cells assessed as cell growth at 10 uM after 48 hrs by sulforhodamine B assay; assay type: functional; conditions: read-out: Activity; outline: as §1
HepG2 [1] = assay: Inhibition of beta tubulin polymerisation in human HepG2 cells incubated for 2 hrs using TMB substrate by ELISA relative to untreated control; assay type: cell-based; parameters: concentration or dose not given beside the values; conditions: dose or concentration not given here
HL-60 = assay: Cytotoxicity in human HL60 cells assessed as reduction in cell viability incubated for 48 hrs by MTT assay; assay type: functional, cell-based; conditions: HL-60, 48 h
Outline: (§3)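 HepG2 and HL60 (ATCC) grown in DMEM with 10% FBS, 2 mM L-glutamine, penicillin/streptomycin, amphotericin B at 37 °C, 5% CO2. Samples dissolved in DMSO, diluted thousandfold in assay. Cells seeded in serum-free medium, treated with serial concentrations 48 h; MTT 4 h, formazan dissolved in acidified isopropanol, A570. Triplicates averaged; viability relative to untreated/vehicle control.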

[2] = Inhibition of beta tubulin polymerisation in human HepG2 cells incubated for 2 hrs using TMB substrate by ELISA; assay type: cell-based; conditions: HepG2, 2 h
HepG2 [3] = assay: Cytotoxicity in human HepG2 cells assessed as reduction in cell viability incubated for 48 hrs by MTT assay; assay type: functional, cell-based; conditions: HepG2, 48 h; outline: as §3

SMILES | growth at 10 µM (RPMI-8226) | growth at 10 µM (MDA-MB-468) | growth at 10 µM (SNB-19) | growth at 10 µM (LOX IMVI) | growth at 10 µM (NCI-H226) | growth at 10 µM (MOLT-4) | growth at 10 µM (EKVX) | growth at 10 µM (OVCAR-3) | growth at 10 µM (U-251) | growth at 10 µM (Malme-3M) | growth at 10 µM (HCT-15) | growth at 10 µM (SF-268) | growth at 10 µM (KM12) | growth at 10 µM (UACC-257) | growth at 10 µM (RXF 393) | growth at 10 µM (ACHN) | growth at 10 µM (NCI-H322M) | growth at 10 µM (DU-145) | growth at 10 µM (HT-29) | growth at 10 µM (CAKI-1) | other results
CCOc1ccc(-n2nc(C(=O)Nc3ccccc3OC)nc2-c2cc(OC)c(OC)c(OC)c2)cc1 | 68.2% | 92.3% | 88.5% | 92.2% | 82.3% | 76.5% | 76.3% | 95.6% | 94% | 99.8% | 80.8% | 89.2% | 96.2% | 97.9% | 88.4% | 79.3% | 77.4% | 95.6% | 74% | 66.7% | growth at 10 µM (SK-MEL-28): 78.3%; growth at 10 µM (SK-MEL-5): 73.8%; growth at 10 µM (UACC-62): 85.2%; growth at 10 µM (HCC 2998): 99.7%; growth at 10 µM (K562): 79.6%; growth at 10 µM (SN12C): 83.1%; growth at 10 µM (CCRF-CEM): 94%
CCOc1ccc(-n2nc(C(=O)Nc3cccc(OC)c3)nc2-c2cc(OC)c(OC)c(OC)c2)cc1 | 27.9% | 93.4% | 83.9% | 80.8% | 77.3% | 62.5% | 77.7% | 78.7% | 78.5% | 91.7% | 74.3% | 80.7% | 71.2% | 94.7% | 90.2% | 77.9% | 79.8% | 94.8% | 78.3% | 72.5% | inhibition (HepG2 [1]): 49.6%; IC50 (HL-60): 16.6 µM; IC50 [2]: 36.8 µM; IC50 (HepG2 [3]): 36.8 µM; growth at 10 µM (CCRF-CEM): 51.9%
CCOc1ccc(-n2nc(C(=O)Nc3ccccc3)nc2-c2cc(OC)c(OC)c(OC)c2)cc1 | 47.4% | 42.5% | 55.8% | 55.8% | 80% | 42.9% | 53.2% | 43.2% | 36.1% | 54.5% | 35.4% | 76.5% | 27.5% | 66.4% | 69.2% | 62.8% | 67.6% | 89.6% | 13% | 51.6% | inhibition (HepG2 [1]): 42.7%; IC50 (HL-60): 1.28 µM; IC50 [2]: 41.8 µM; IC50 (HepG2 [3]): 41.8 µM; growth at 10 µM (CCRF-CEM): 50.8%
